Rows were chosen to be rich in hits. Some 1% of all compounds tested hit in one or more screens of this group.
T cell modulator: modulators of CD8 T cell-vesicle binding, primary screen, mouse 2C CD8+ T cells, flow cytometry. 2C CD8+ T cell-vesicle binding; stronger effect = lower value. response (vesicle binding), % at 7 µM. actives 0.068% (n = 330,000);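 active = response, share of CD8 T cells binding vesicles, and their 90th percentile fluorescence all below set limits, cut at about 80% in these data, passing the limit was not always enough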;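 note: values below 100% mean blocked vesicle binding to the CD8+ T cells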
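Material: murine 2C transgenic CD8+ T lymphocytes / Also added: QL9-peptide-loaded Drosophila micro-vesicles bearing Ld, ICAM-1 and B7-1 / Schedule: binding step 1.5 h, 37 °C, antibody labelling 20 min, ice / Signal: flow cytometry, PE anti-B7-1 (FL2) versus Alexa647 anti-CD8 (FL8), PFA-fixed / Evaluation: percent CD8+ FL2 mean versus row control / Benchmarks: naked versus QL9-loaded vesicles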
A1 inh: caspase 3/7 activation in MEF A1-2A-BIM cells, primary screen, A1 inhibitor project, cell-based, luminescence, HTS | Caspase-Glo 3/7 luminescence, 3 h; percent of clofoctol response, vehicle zero | caspase activation, % (concentration not given with the values) | actives 0.066% (n = 330,000) | AID 2462, 2010;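 active = over half of replicate activation scores above 10%, or exactly half above 10 with the replicate mean above 10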
NALP3 yeast inh: NALP3 inflammasome inhibitors in reconstituted yeast, primary screen, luminescence, uHTS | Yeast reconstituted NLRP3/ASC/caspase-1, beta-gal luminescence, 24 h | inhibition, % at 10 µM | AID 2825, 2010 | actives 0.39% (n = 330,000);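 active = inhibition of 50% or more; inactive = inhibition below 50%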;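 note: plate controls were induced DMSO wells for no effect and uninduced yeast grown without galactose for full effect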
NALP1 yeast inh: NALP1 inflammasome inhibitors in reconstituted yeast, colorimetric, S. cerevisiae, triplicate retest. actives 0.61% (n = 280,000). inhibition, % at 10 µM. AID 2071, 2009. S. cerevisiae NALP1/ASC/caspase-1 growth, X-gal OD620, 72 h; in the data active = inhibition mostly above about 24%, no sharp cut-off; inactive = mostly below about 32%
The depositor's hits bear a star; ? = inconclusive; / = no result shown.

SMILES | T cell modulator | A1 inh | NALP3 yeast inh | NALP1 yeast inh
Cc1noc(C)c1NC(=O)Nc1cccc2c1O[C@H](CN(C)S(=O)(=O)c1cn(C)cn1)[C@@H](C)CN([C@H](C)CO)C2=O | 252 | 1 | -6 | /
Cc1cccc(/C(N)=N/OC(=O)C23CC4CC(CC(C4)C2)C3)c1 | 585 | 0 | 9 | 59*
CCC(=O)N1c2ccc(S(=O)(=O)N3CCN(C)CC3)cc2CC1C (stereo not given) | 189 | 0 | 3 | 34*
O=C(Nc1scc(-c2ccccc2)c1C(=O)O)c1ccccc1F | 264 | -7 | 29 | -5
Cc1sc2ncnc(Sc3nnnn3-c3ccccc3)c2c1C | 416 | 1 | 38 | 18
COc1ccccc1-c1cc(C(F)(F)F)nc(S(=O)(=O)CCCC(=O)NC(C)C)n1 | 469 | 8.5* | 18 | 22
Cc1cc(NC(=O)c2ccc(Br)o2)ccc1NC(=O)c1ccco1 | 222 | -7 | 27 | 4
CCN(CC)S(=O)(=O)c1ccc(Cl)c(NC(=O)COC(=O)C2CCCCC2)c1 | 0.0* | 1 | -9 | /
O=C1CC(c2nc3ccccc3[nH]2)CN1Cc1ccccc1 (stereo not given) | 47* | -1 | 13 | 27
CCCOC(=O)c1ccc(NC(=O)Oc2ccccc2)cc1 | 437 | 0 | 11 | 22*
O=C(COC(=O)Cc1c(F)cccc1Cl)NNC(=O)c1ccccc1 | 281 | 0 | 15 | /
O=C(OCC(=O)N1CCN(C(=O)c2ccco2)CC1)c1cccc(F)c1 | 282 | / | -4 | /
CCOc1ccc(-c2c(C(=O)N/N=C/c3c[nH]c4ccccc34)nnn2-c2nonc2N)cc1 | 303 | 1 | -4 | 19
CC1CCCN(CCOCCOc2ccc(Br)cc2Cl)C1 (stereo not given) | 227 | 0 | 35 | 48*
CC(C)C(=O)N1CCC2(CC1)Oc1ccc(Cl)cc1C(=O)C21CC(c2cccnc2)=NO1 (stereo not given) | 0.0* | 0 | 6 | 5
CC1CCN(C(C(=O)Nc2ccc(C(C)C)cc2)c2ccc3c(c2)OCO3)CC1 (stereo not given) | 264 | 0 | 1 | 38*
O=C(c1cccc(Cl)c1)N1CCN(c2ncnc3c2cnn3-c2ccccc2)CC1 | 278 | -1 | 13 | 25*
COc1ccc(CCNC(=O)CSc2nc3[nH]ncc3c(=O)n2-c2ccccc2OC)cc1OC | 320 | 0 | -2 | 35*
COc1ccc([N+](=O)[O-])cc1NC(=O)C(C)Sc1nc(-c2ccccc2)cs1 (stereo not given) | 0.0* | -1 | 22 | 18
CC(C)c1cccc(C(C)C)c1NC(=O)CN(C)C1CCS(=O)(=O)C1 (stereo not given) | 546 | 0 | 14 | /
CN(C)S(=O)(=O)c1cccc(NC(=O)C2Cc3ccccc3CN2C(=O)c2ccco2)c1 (stereo not given) | 249 | -1 | -3 | 1
CC1CCCC(NC(=O)COC(=O)c2ccc(Cl)nc2)C1C (stereo not given) | 103 | -1 | 8 | /
COc1ccc(CNC(=O)C2CCCN(Cc3nc(-c4cccc(C)c4)oc3C)C2)cc1 (stereo not given) | 91 | 0 | 16 | 28*
CC12CCC(=O)N1C(C(=O)Nc1cccc(S(=O)(=O)N3CCCCCC3)c1)CS2 (stereo not given) | 223 | 0 | 17 | /
O=C(c1ccccc1)N1CCN(c2ncnc3c2cnn3-c2ccccc2)CC1 | 223 | 1 | -6 | -1
SMILES | T cell modulator | A1 inh | NALP3 yeast inh | NALP1 yeast inh
Cc1ccc(C(=O)Nc2ccc3nc(C)sc3c2)s1 | 347 | 1 | 49 | 58
Cc1ccc(CSCCNC(=O)CSCc2ccc([N+](=O)[O-])cc2)cc1 | 262 | 0 | 31 | 48*
CCC1(c2ccc(F)cc2)NC(=O)N(CC(=O)N2c3ccccc3CC2C)C1=O (stereo not given) | 91 | -1 | 5 | /
CCOC(=O)CN1CCC(c2cc(-c3ccc(Cl)cc3)n[nH]2)CC1 | 84 | 0 | 5 | 15
CC(=O)Nc1ccc(NC(=O)C(C)OC(=O)c2ccc(S(=O)(=O)N3CCCCCC3)cc2)cc1 (stereo not given) | 264 | -1 | 7 | /
Cc1cc(O)c(C(C[N+](=O)[O-])c2ccc(Cl)cc2)c(=O)o1 (stereo not given) | 334 | 0 | -7 | 14
CCOc1ccccc1C(=O)OCC(=O)Nc1cc(S(=O)(=O)N2CCOCC2)ccc1C | 516 | / | 3 | /
C=CCC[C@H](Cc1ccc(F)cc1)C(=O)OC[C@H](C)NC(=O)[C@@H](CC=C)CC(=O)N[C@H](CO)Cc1ccccc1 | 61* | 0 | 4 | /
CCOc1ccc2c(=O)c(Oc3ccccc3OCC)coc2c1 | 172 | -1 | 23 | 44*
O=C(CNC(=O)c1ccc2c(=O)n3c(nc2c1)CCC3)Nc1ccc(F)c(F)c1 | 519 | -1 | 32 | /
NC(=O)/C=C\C(=O)Nc1cccc(C(F)(F)F)c1 | 34 | 1 | 25 | 61*
CS(=O)(=O)c1ncc(Cl)c(C(=O)Nc2ccc(OC(F)F)cc2)n1 | 148 | 18* | 29 | 6
CCN(CC)S(=O)(=O)c1ccc2[nH]cc(C(=O)NCCN3CCCCCC3)c(=O)c2c1 | 263 | 0 | -17 | 32*
CCC(C(=O)OCC(=O)N1C(C)CCCC1C)c1ccccc1 (stereo not given) | 215 | 0 | -1 | -1
O=C(Nc1ccc(Br)cn1)c1ccc(Br)s1 | 214 | -2 | 18 | -4
O=C(CNC1CCCC1)Nc1ccc(N2CCCCCC2)cc1 | 379 | 0 | 29 | 30*
CC1=CC(=O)C=C(C)C1=NOS(=O)(=O)c1ccccc1 | / | / | / | 104*
C#CCN(Cc1ccccc1)S(=O)(=O)C=C | 367 | -1 | -2 | /
CC(=O)Nc1cccc(-c2nc3ccc(NC(C)=O)cc3s2)c1 | 479 | -3 | 13 | -3
Cc1cc(C)c(C)c(OCCNCc2ccccc2)c1 | 283 | 1 | 26 | 41
COc1ccc(-c2nc(CN3CCCC(C(=O)NC4CCCC4)C3)c(C)o2)cc1 (stereo not given) | 513 | 1 | 1 | 44*
CCn1cc(CN2CCC(C(=O)Nc3ccc(Oc4ccccc4)nc3)CC2)cn1 | 337 | 0 | 5 | 34*
CC(=O)Nc1cccc(C(=O)NC2CCCc3c2cnn3-c2cc(C)cc(C)c2)c1 (stereo not given) | 212 | 0 | 13 | 15
Cc1cc(OC(=O)C(C)(C)C)c([N+](=O)[O-])c(=O)[nH]1 | 339 | 1 | 17 | 34*
O=C(O)c1ccc(/C=N/NC(=O)c2ccc(F)cc2)cc1 | 134 | ? | 9 | /
CCC(=O)N1CCN(c2ccc(NC(=O)c3ccc(N4CCOCC4)c([N+](=O)[O-])c3)cc2)CC1 | 220 | 0 | 25 | 38*
O=C(c1cc2c(s1)CCCC2)N1CCN(CCO)CC1 | 372 | 0 | 23 | /
CN1/C(=C\C(=O)C[n+]2ccc3ccccc3c2)C(C)(C)c2ccccc21 | / | / | 8 | -1
CCc1ccc(C(=O)NNc2ccc(F)cc2)cc1 | 430 | 0 | 16 | -1
